Test results published in ChEMBL document CHEMBL2062435, “Synthesis and in vitro antibacterial activity of gemifloxacin derivatives containing a substituted benzyloxime moiety” (2012).

test system: Staphylococcus epidermidis; assay: Antimicrobial activity against extended spectrum beta-lactamases-producing methicillin-sensitive Staphylococcus epidermidis 10-15 after 18-24 hrs by two-fold serial dilution method; assay type: functional
Summary of the method: (§1)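 Agar-medium twofold serial dilution against Gram-positive and Gram-negative strains; MIC taken as the lowest compound concentration giving complete inhibition of bacterial growth after incubation at 35 °C for 18-24 h.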

SMILES | MIC [µg/mL]
CS(=O)(=O)O.NCC1CN(c2nc3c(cc2F)c(=O)c(C(=O)O)cn3C2CC2)C/C1=N\OCc1ccccc1 (racemic) | 8

test system: Klebsiella pneumoniae; assay: Antimicrobial activity against extended spectrum beta-lactamases-producing Klebsiella pneumoniae 10-1 after 18-24 hrs by two-fold serial dilution method; assay type: functional; summary of the method: as §1

SMILES | MIC [µg/mL]
CS(=O)(=O)O.NCC1CN(c2nc3c(cc2F)c(=O)c(C(=O)O)cn3C2CC2)C/C1=N\OCc1ccccc1 (racemic) | 32

test system: Pseudomonas aeruginosa; assay: Antimicrobial activity against extended spectrum beta-lactamases-producing Pseudomonas aeruginosa 10-15 after 18-24 hrs by two-fold serial dilution method; assay type: functional; summary of the method: as §1

SMILES | MIC [µg/mL]
CS(=O)(=O)O.NCC1CN(c2nc3c(cc2F)c(=O)c(C(=O)O)cn3C2CC2)C/C1=N\OCc1ccccc1 (racemic) | 4

test system: Enterococcus faecalis; assay: Antimicrobial activity against Enterococcus faecalis 10-7 after 18-24 hrs by two-fold serial dilution method; assay type: functional; summary of the method: as §1

SMILES | MIC [µg/mL]
CS(=O)(=O)O.NCC1CN(c2nc3c(cc2F)c(=O)c(C(=O)O)cn3C2CC2)C/C1=N\OCc1ccccc1 (racemic) | 2

test system: Streptococcus pneumoniae; assay: Antimicrobial activity against extended spectrum beta-lactamases-producing Streptococcus pneumoniae 10-4 after 18-24 hrs by two-fold serial dilution method; assay type: functional; summary of the method: as §1

SMILES | MIC [µg/mL]
CS(=O)(=O)O.NCC1CN(c2nc3c(cc2F)c(=O)c(C(=O)O)cn3C2CC2)C/C1=N\OCc1ccccc1 (racemic) | 0.06

test system: Staphylococcus aureus; assay: Antimicrobial activity against extended spectrum beta-lactamases-producing methicillin-sensitive Staphylococcus aureus 10-14 after 18-24 hrs by two-fold serial dilution method; assay type: functional; summary of the method: as §1

SMILES | MIC [µg/mL]
CS(=O)(=O)O.NCC1CN(c2nc3c(cc2F)c(=O)c(C(=O)O)cn3C2CC2)C/C1=N\OCc1ccccc1 (racemic) | 0.03

test system: Klebsiella pneumoniae; assay: Antimicrobial activity against Klebsiella pneumoniae 10-2 after 18-24 hrs by two-fold serial dilution method; assay type: functional; summary of the method: as §1

SMILES | MIC [µg/mL]
CS(=O)(=O)O.NCC1CN(c2nc3c(cc2F)c(=O)c(C(=O)O)cn3C2CC2)C/C1=N\OCc1ccccc1 (racemic) | 32

test system: Staphylococcus epidermidis; assay: Antimicrobial activity against extended spectrum beta-lactamases-producing methicillin-resistant Staphylococcus epidermidis 10-10 after 18-24 hrs by two-fold serial dilution method; assay type: functional
Summary of the method: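 Agar twofold serial dilution MIC against clinical isolates. MIC was taken as the lowest concentration giving complete inhibition of bacterial growth after incubation at 35 °C for 18-24 h.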

SMILES | MIC [µg/mL]
CS(=O)(=O)O.NCC1CN(c2nc3c(cc2F)c(=O)c(C(=O)O)cn3C2CC2)C/C1=N\OCc1ccccc1 (racemic) | 1

test system: Staphylococcus epidermidis; assay: Antimicrobial activity against extended spectrum beta-lactamases-producing methicillin-sensitive Staphylococcus epidermidis 10-11 after 18-24 hrs by two-fold serial dilution method; assay type: functional; summary of the method: as §1

SMILES | MIC [µg/mL]
CS(=O)(=O)O.NCC1CN(c2nc3c(cc2F)c(=O)c(C(=O)O)cn3C2CC2)C/C1=N\OCc1ccccc1 (racemic) | 1

test system: Enterococcus faecalis; assay: Antimicrobial activity against Enterococcus faecalis 10-5 after 18-24 hrs by two-fold serial dilution method; assay type: functional; summary of the method: as §1

SMILES | MIC [µg/mL]
CS(=O)(=O)O.NCC1CN(c2nc3c(cc2F)c(=O)c(C(=O)O)cn3C2CC2)C/C1=N\OCc1ccccc1 (racemic) | 1

test system: Klebsiella pneumoniae; assay: Antimicrobial activity against extended spectrum beta-lactamases-producing Klebsiella pneumoniae 10-3 after 18-24 hrs by two-fold serial dilution method; assay type: functional; summary of the method: as §1

SMILES | MIC [µg/mL]
CS(=O)(=O)O.NCC1CN(c2nc3c(cc2F)c(=O)c(C(=O)O)cn3C2CC2)C/C1=N\OCc1ccccc1 (racemic) | 32

test system: Escherichia coli; assay: Antimicrobial activity against extended spectrum beta-lactamases-producing Escherichia coli 10-2 after 18-24 hrs by two-fold serial dilution method; assay type: functional; summary of the method: as §1

SMILES | MIC [µg/mL]
CS(=O)(=O)O.NCC1CN(c2nc3c(cc2F)c(=O)c(C(=O)O)cn3C2CC2)C/C1=N\OCc1ccccc1 (racemic) | 32

test system: Pseudomonas aeruginosa; assay: Antimicrobial activity against extended spectrum beta-lactamases-producing Pseudomonas aeruginosa 10-18 after 18-24 hrs by two-fold serial dilution method; assay type: functional; summary of the method: as §1

SMILES | MIC [µg/mL]
CS(=O)(=O)O.NCC1CN(c2nc3c(cc2F)c(=O)c(C(=O)O)cn3C2CC2)C/C1=N\OCc1ccccc1 (racemic) | 1

test system: Escherichia coli; assay: Antimicrobial activity against Escherichia coli 10-2 after 18-24 hrs by two-fold serial dilution method; assay type: functional; summary of the method: as §1

SMILES | MIC [µg/mL]
CS(=O)(=O)O.NCC1CN(c2nc3c(cc2F)c(=O)c(C(=O)O)cn3C2CC2)C/C1=N\OCc1ccccc1 (racemic) | 4

test system: Staphylococcus aureus; assay: Antimicrobial activity against Staphylococcus aureus ATCC […] after 18-24 hrs by two-fold serial dilution method; assay type: functional; summary of the method: as §1

SMILES | MIC [µg/mL]
CS(=O)(=O)O.NCC1CN(c2nc3c(cc2F)c(=O)c(C(=O)O)cn3C2CC2)C/C1=N\OCc1ccccc1 (racemic) | < 0.008

test system: Enterococcus faecium; assay: Antimicrobial activity against Enterococcus faecium 10-5 after 18-24 hrs by two-fold serial dilution method; assay type: functional; summary of the method: as §1

SMILES | MIC [µg/mL]
CS(=O)(=O)O.NCC1CN(c2nc3c(cc2F)c(=O)c(C(=O)O)cn3C2CC2)C/C1=N\OCc1ccccc1 (racemic) | 4

test system: Escherichia coli; assay: Antimicrobial activity against extended spectrum beta-lactamases-producing Escherichia coli 10-4 after 18-24 hrs by two-fold serial dilution method; assay type: functional; summary of the method: as §1

SMILES | MIC [µg/mL]
CS(=O)(=O)O.NCC1CN(c2nc3c(cc2F)c(=O)c(C(=O)O)cn3C2CC2)C/C1=N\OCc1ccccc1 (racemic) | 4

test system: Klebsiella pneumoniae; assay: Antimicrobial activity against Klebsiella pneumoniae 10-3 after 18-24 hrs by two-fold serial dilution method; assay type: functional; summary of the method: as §1

SMILES | MIC [µg/mL]
CS(=O)(=O)O.NCC1CN(c2nc3c(cc2F)c(=O)c(C(=O)O)cn3C2CC2)C/C1=N\OCc1ccccc1 (racemic) | 2
